Screening results deposited in PubChem by several laboratories.
KCNQ1 pot – human KCNQ1 channel potentiation or activation; CHO-K1 KCNQ1, thallium flux FluxOR fluorescence; hits give high values; B-score at 10 µM; 310,000 tested, 0.35% active; P51787;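 active = fluorescence ratio B-score, a plate-corrected score, at least three library SD, with initial intensity B-score within 5 SD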
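Test system: CHO-K1 cells stably expressing KCNQ1 / Medium: assay buffer / Also added: depolarizing K+/Tl+ stimulus, K2SO4 and Tl2SO4 each 12.5 mM in 5x stock / Incubation: 90 min dye loading and 20 min compound exposure, both at room temperature / Signal: thallium influx via FluxOR fluorescence, kinetic imaging / Evaluation: B score of baseline-normalized fluorescence ratio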
KCNK9 inh – inhibitors of human KCNK9 two-pore domain potassium channel. HEK293 KCNK9, FluxOR thallium flux fluorescence; hits give low values. 310,000 tested, 1.2% active. B-score at 10 µM. AID 488922. Q9NPC2;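 active = ratio B-score over 3 SD below the library mean, with starting fluorescence within 5 SD of its mean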;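 also: negative B-score means less thallium flux so channel inhibition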
KCNK3 block – human KCNK3 channel inhibition, primary screen. CHO-KCNK3 thallium flux, FluxOR fluorescence; hits give low values. 340,000 tested, 0.84% active. O14649. B-score at 10 µM;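 active = B-score under library mean minus 4 SD, starting fluorescence ratio at most library mean plus 5 SD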;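 also: more negative B-score means stronger inhibition of thallium flux through KCNK3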
hERG rescue – shields human hERG channel from block by proarrhythmic agents. Q12809. CHO-hERG, FluxOR thallium flux, dofetilide IC70 present. activation (rescue from dofetilide block), less the hit threshold, % at 10 µM. 310,000 tested, 0.51% active;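 active = activation above the mean of controls blocked by dofetilide plus 5 SD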;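 also: thallium influx through hERG after potassium depolarization seen as dye fluorescence rise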
KCNQ1 inh – inhibitors of human KCNQ1 potassium channel. P51787. CHO-K1 KCNQ1, FluxOR thallium flux fluorescence; hits give high values. B-score at 10 µM. 310,000 tested, 1.3% active;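 active = compounds whose thallium flux B-score, printed positive for inhibition, exceeds three library SD while starting fluorescence stays within three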;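 also: channel opened by potassium depolarization with thallium stimulus after 20 min compound exposure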
KCC2 mod – modulates chloride dependent transport by human KCC2 | Q9H2X9 | KCC2 cells, thallium flux FluoZin-2 fluorescence | B-score of Tl+ flux slope (higher = more flux/activation; lower = inhibition) at 10 µM | 190,000 tested, 2.2% active | AID 1456;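 active = thallium flux slope and its plate-corrected score both differing from the plate sample mean at a set confidence after two filtering rounds, in either direction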;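 also: slope of fluorescence scaled to starting intensity during 10 to 20 s after thallium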
KCC2 secondary – confirmation of human KCC2 transport modulators | shares compounds with KCC2 mod | HEK293-KCC2, thallium flux, FluoZin2 fluorescence; hits give high values | normalised thallium flux (F/F0 slope) at 10 µM | 3,700 tested, 15% active | AID 1713;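 active = thallium flux slope above the same plate's solvent-only control mean plus 3 SD; inconclusive = the two replicate wells disagree; inactive = no significant difference from solvent-only control wells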
KCC2 bumet counter – thallium flux persisting under bumetanide in KCC2 cells, counter-screen secondary assay | AID 1714 | shares compounds with KCC2 mod | 3,700 tested, 49% active | normalized thallium flux at 10 µM | HEK293-KCC2 + bumetanide/ouabain, thallium flux FluoZin2; hits give high values;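 active = thallium entry rate above the same plate's blocked-transporter control wells by more than 3 SD; inconclusive = the two repeat wells disagree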;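 also: raw slope of fluorescence over initial fluorescence between 10 and 20 s after thallium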
KCC2 sec2 – KCC2 (human) modulation, second secondary assay. 3,700 tested, 23% active. normalized thallium flux at 10 µM. HEK293-KCC2, thallium flux FluoZin2 fluorescence; actives lie on both sides; F/F0 rise rate, 10–20 s post-thallium. shares compounds with KCC2 mod;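 active = thallium flux slope more than 3 SD above or below the plate's solvent-only control mean, mostly below; inconclusive = the two repeat wells disagreed; inactive = no significant shift from solvent-only controls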;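 also: raw slope with 0.1% DMSO as baseline and bumetanide as block control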
HEK counter1 – counter-screen for KCC2 modulators: effect in parental HEK293 cells. thallium flux rate (normalised fluorescence) at 10 µM. 3,700 tested, 46% active. thallium flux FluoZin2, ouabain; baseline-ratio fluorescence slope, 10–20 s after thallium. shares compounds with KCC2 mod;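 active = thallium flux rate significantly above the same plate's solvent-only control wells, beyond their mean plus 3 SD; inconclusive = the two replicate wells gave conflicting results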
KCC2 ouabain – KCC2 (human) modulation, ouabain retest; shares compounds with KCC2 mod; HEK293-KCC2, thallium flux FluoZin2 fluorescence; bidirectional: low = inhibitor, high = activator; raw Tl+ flux slope (below DMSO = inhibition, above = activation) at 10 µM; 3,700 tested, 48% active;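 active = thallium flux slope beyond 3 SD from same-plate DMSO control mean in most replicates, usually higher, sometimes lower; inconclusive = repeat tests gave conflicting results; inactive = no significant difference from controls in most replicates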;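 also: slope of initial-normalized fluorescence between seconds 10 and 20 after thallium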
HEK293 Tl flux2 – acts in parental HEK cells, second KCC2 counter-screen; shares compounds with KCC2 mod; HEK293 parental, thallium flux FluoZin-2 fluorescence slope; thallium flux slope at 10 µM; 3,700 tested, 33% active; AID 1718;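 active = thallium flux slope above the same plate's solvent-control mean plus 3 SD in both duplicate wells; inconclusive = duplicate wells that disagreed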;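 also: run without ouabain in cells lacking the KCC2 cotransporter; slope of fluorescence scaled to its starting value between 10 and 20 s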
* marks the source's active call; other numbers are inactive results. Only some compounds are listed: those with a hit (about 4.1% of all), similar ones and a draw of the others.

How did O=C(Nc1ccccc1N1CCCCC1)c1ncoc1-c1ccc(F)cc1 do in these assays?
KCNQ1 pot: inactive; KCNK9 inh: inactive; KCNK3 block: inactive; hERG rescue: -12; KCNQ1 inh: inactive; KCC2 mod: 2.1*; KCC2 secondary: 0.0086; KCC2 bumet counter: 0.0055; KCC2 sec2: 0.03; HEK counter1: 0.008; KCC2 ouabain: 0.018; HEK293 Tl flux2: 0.011

Results for O=C(CSc1ccc(-c2ccccn2)nn1)c1ccccc1 ?
KCNQ1 pot: inactive; KCNK9 inh: inactive; KCNK3 block: inactive; hERG rescue: -14; KCNQ1 inh: inactive; KCC2 mod: -0.43

How did Cc1ccc(C2(C(F)(F)F)NC(=O)N3CCCN=C3S2)cc1 (stereo not drawn) do in these assays?
KCNQ1 pot: inactive; KCNK9 inh: inactive; KCNK3 block: inactive; hERG rescue: 2; KCNQ1 inh: inactive; KCC2 mod: 3.9*; KCC2 secondary: 0.0053; KCC2 bumet counter: 0.0039; KCC2 sec2: 0.031; HEK counter1: 0.0071; KCC2 ouabain: 0.018; HEK293 Tl flux2: 0.0095

What do the screens show for `COc1ccccc1N1CCN(C(=O)c2ccc(Cl)c(S(=O)(=O)N3CCOCC3)c2)CC1`?
KCNQ1 pot: inactive; KCNK9 inh: inactive; KCNK3 block: inactive; hERG rescue: -9; KCNQ1 inh: inactive

What do the screens show for `Cc1cc(=O)[nH]c(SCC(=O)NC2CCCCCC2)n1`?
KCNK3 block: inactive

How did O=C(CSc1nnnn1-c1ccc(Cl)cc1)N1CCc2ccccc2C1 do in these assays?
KCNQ1 pot: inactive; KCNK9 inh: inactive; KCNK3 block: inactive; hERG rescue: -9; KCNQ1 inh: inactive; KCC2 secondary: 0.0056; KCC2 bumet counter: inconclusive; KCC2 sec2: 0.025*; HEK counter1: 0.0072; KCC2 ouabain: inconclusive; HEK293 Tl flux2: 0.0099

What do the screens show for `CCN(C[C@H]1N[C@@](C)(C(=O)OC)[C@H]2C(=O)N(C)C(=O)[C@@H]12)C(=O)C1CCCCC1`?
KCNK3 block: inactive

Results for COc1ccc(CNC(=O)CNS(=O)(=O)c2cccs2)cc1 ?
KCNQ1 pot: inactive; KCNK9 inh: inactive; KCNK3 block: inactive; hERG rescue: -6; KCNQ1 inh: inactive

Results for NC(=O)c1ccc(F)cc1 ?
KCNQ1 pot: inactive; KCNK9 inh: inactive; KCNK3 block: inactive; hERG rescue: -5; KCNQ1 inh: inactive; KCC2 mod: 0.81; KCC2 secondary: 0.0056; KCC2 bumet counter: 0.0046; KCC2 sec2: 0.028; HEK counter1: 0.0073; KCC2 ouabain: 0.018; HEK293 Tl flux2: 0.0094

What do the screens show for `COn1cnnc1-c1ccccc1`?
KCNQ1 pot: inactive; KCNK9 inh: inactive; KCNK3 block: inactive; hERG rescue: -5; KCNQ1 inh: inactive; KCC2 secondary: 0.0065; KCC2 bumet counter: 0.0046; KCC2 sec2: 0.031; HEK counter1: 0.0076; KCC2 ouabain: 0.018; HEK293 Tl flux2: 0.01

What do the screens show for `CCOc1ccc(Nc2n[nH]c(=S)s2)cc1`?
KCNQ1 pot: inactive; KCNK9 inh: inactive; KCNK3 block: inactive; hERG rescue: -3; KCNQ1 inh: inactive; KCC2 mod: -5.3*; KCC2 secondary: inconclusive; KCC2 bumet counter: 0.0053; KCC2 sec2: 0.02*; HEK counter1: 0.0083; KCC2 ouabain: inconclusive; HEK293 Tl flux2: 0.011

Results for Cc1ccc(NC(CC(=O)c2ccccc2)c2ccc(F)cc2)cc1 (stereo not drawn) ?
KCNQ1 pot: inactive; KCNK9 inh: inactive; KCNK3 block: inactive; hERG rescue: -10; KCNQ1 inh: inactive

What do the screens show for `O=C(NC(=S)Nc1ccccn1)c1cncc(Br)c1`?
KCNQ1 pot: inactive; KCNK9 inh: inactive; KCNK3 block: inactive; hERG rescue: -11; KCNQ1 inh: inactive; KCC2 mod: 6.2*; KCC2 secondary: 0.0073; KCC2 bumet counter: 0.017*; KCC2 sec2: 0.033; HEK counter1: 0.015*; KCC2 ouabain: inconclusive; HEK293 Tl flux2: 0.014*

Results for CCOC(=O)N1CCN(S(=O)(=O)N2CCCC(C(=O)NCc3cccc(OC)c3)C2)CC1 (stereo not drawn) ?
KCNQ1 pot: inactive; KCNK9 inh: inactive; KCNK3 block: inactive; hERG rescue: -9; KCNQ1 inh: inactive

What do the screens show for `COc1ccccc1-c1cccc([C@@H]2C[C@H]3[C@@H](CN2)CON3C)c1`?
KCNK3 block: inactive

Results for CCCN(CC1CC1)C(=S)NC(=O)c1ccc(S(=O)(=O)N2CCOCC2)cc1 ?
KCNQ1 pot: inactive; KCNK9 inh: inactive; KCNK3 block: inactive; hERG rescue: -5; KCNQ1 inh: inactive; KCC2 mod: 5.6*; KCC2 secondary: 0.018; KCC2 bumet counter: 0.019*; KCC2 sec2: 0.033; HEK counter1: 0.017*; KCC2 ouabain: 0.024*; HEK293 Tl flux2: 0.018*

How did COc1ccc(CNC(=O)c2csc(Cc3ccc(Cl)cc3)n2)cc1 do in these assays?
KCNQ1 pot: inactive; KCNK9 inh: inactive; KCNK3 block: inactive; hERG rescue: -8; KCNQ1 inh: inactive; KCC2 secondary: 0.0059; KCC2 bumet counter: inconclusive; KCC2 sec2: 0.025*; HEK counter1: inconclusive; KCC2 ouabain: 0.015*; HEK293 Tl flux2: 0.0096

How did CCN1CCN(Cc2c(O)ccc3c2O/C(=C\c2ccccc2)C3=O)CC1 do in these assays?
KCNQ1 pot: inactive; KCNK9 inh: inactive; KCNK3 block: inactive; hERG rescue: -18; KCNQ1 inh: inactive; KCC2 mod: inactive

Results for O=C1C2C3C=CC(O3)C2C(=O)N1Nc1ccccc1 (stereo not drawn) ?
KCNK3 block: inactive

How did Cc1cn2c(N)c(/C=C3\C=Nc4ccccc43)c(=O)nc2s1 do in these assays?
KCNQ1 pot: inactive; KCNK9 inh: inactive; KCNK3 block: inactive; hERG rescue: 0; KCNQ1 inh: inactive; KCC2 mod: -0.59
